Source: PubChem (several laboratories)
CHOP UPR activ: apoptotic UPR (CHOP) activation; CHO-CHOP luciferase reporter, luminescence; percent of tunicamycin response over DMSO baseline; AID 449763; activation, % at 10 µM; 330,000 tested, 0.34% active;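 active = at 10 µM dose, activation of 40% or more, normalized to positive control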;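 also: 100% = tunicamycin at 10 µg/mL and 0% = DMSO alone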
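Dosing – one dose, 10 µM in 0.5% DMSO · System – CHO-CHOP cells, stable luciferase reporter of PERK-eIF2a-CHOP signalling · Input – 500 cells/well · Control set – tunicamycin 10 µg/mL final as positive, DMSO-only wells as negative · Timing – 6 h compound treatment, 37 °C · Measure – % activation vs tunicamycin · Technique – luminescence read with Steady-Glo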
XBP1 UPR activ: activators of adaptive arm of unfolded protein response (XBP1); 330,000 tested, 0.33% active; activation, % at 20 µM; CHO-XBP1 luciferase reporter, IRE1-XBP1 UPR activation, luminescence; percent of tunicamycin response, DMSO as zero; AID 463104;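 active = versus positive control, 20 µM dose yields 30% or more activation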;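 also: 100% = tunicamycin at 10 µg/mL and 0% = DMSO only wells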
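Material: CHO cell line with stable XBP1 luciferase reporter; buffer or medium: F12 medium containing 10% fetal bovine serum; compound: single point, 20 µM final compound, 1% DMSO; incubation: 6 h treatment, 37 °C; measured by: glow luminescence from Steady-Glo reagent; evaluation: activation, % of tunicamycin; control set: tunicamycin high, DMSO low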
Jurkat NFkB inh: inhibitors of the PMA/ionomycin-induced NF-kB reporter in Jurkat cells; PMA/ionomycin-induced NF-kB luciferase reporter, luminescence; inhibition, % at 4 µM; 330,000 tested, 0.53% active; in the data active = inhibition above about 50%
697 NFkB inh: lowers PMA/ionomycin-induced NF-kB signal in 697 B cells. 697 B-cell NF-kB luciferase reporter, 16 h. inhibition, % at 4 µM. 330,000 tested, 0.33% active; in the data active = inhibition above about 35%
CHOP inh: blocks CHOP induction under ER stress. CHO-K1 CHOP-promoter luciferase, tunicamycin-induced, 15-18 h. inhibition, % at 10 µM. 220,000 tested, 3.8% active. AID 2732;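 active = compounds that reduced the stress-induced luciferase reporter signal by more than about 70% of percent inhibition, limit read from the data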;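 also: 0% = tunicamycin plus vehicle and 100% = wells without tunicamycin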
Gli-Sufu antag: Gli-Sufu pathway antagonism; Sufu-KO-LIGHT fibroblasts, Gli luciferase reporter luminescence; inhibition, % at 5 µM; 340,000 tested, 0.74% active;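 active = inhibition above about 55%, limit read from the data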;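 also: 0% = DMSO-treated cells and 100% = wells with medium but no cells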
CHOP confirm: confirmation of CHOP induction inhibitors. AID 504437. 2,100 tested, 45% active. inhibition, % at 10 µM. CHO-CHOP promoter luciferase reporter, tunicamycin-induced, luminescence. shares compounds with CHOP inh;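 active = mean of three repeat readings of reporter signal inhibition above a set limit, cut at about 70% in these data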;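 also: 0% = tunicamycin plus vehicle and 100% = wells lacking tunicamycin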
Jurkat NFkB conf: lowers PMA/ionomycin-induced NF-kB signal in Jurkat cells; 2,700 tested, 27% active; AID 435020; inhibition, % at 4 µM; shares compounds with Jurkat NFkB inh; Jurkat NF-kB luciferase, 16 h;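 active = inhibition reaching about 45% at 4 µM in either replicate, limit read from the data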;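 also: plate controls were PMA/ionomycin stimulated DMSO wells for no effect and unstimulated DMSO wells for full effect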
697 NFkB conf: inhibitors of the PMA/ionomycin-induced NF-kB reporter in 697 B cells, retest | 697 B-cell NF-kB luciferase, 16 h | 2,000 tested, 35% active | shares compounds with 697 NFkB inh | inhibition, % at 4 µM; in the data active = inhibition mostly above about 28%, no sharp cut-off; inactive = mostly below about 22%
UPR CHOP confirm: apoptotic UPR (CHOP) activation, confirmed; shares compounds with CHOP UPR activ; CHO-CHOP cells, CHOP-luciferase reporter luminescence; percent of tunicamycin response, DMSO as zero; activation, % at 10 µM; 1,000 tested, 64% active; AID 463112; in the data active = activation above about 33%;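 also: 0% = DMSO wells and 100% = tunicamycin 10 µg/mL wells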
XBP1 UPR conf: adaptive UPR (XBP1) activation, confirmed | shares compounds with XBP1 UPR activ | 1,000 tested, 63% active | CHO-XBP1 IRE1-XBP1 luciferase reporter, luminescence | activation, % at 20 µM;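 active = reporter signal at least 30% of the positive control's activation in two or more of four replicate wells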;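 also: plate controls were DMSO negative control for no effect and tunicamycin 10 µg/mL positive control for full effect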
Gli-Sufu confirm: confirmation of Gli-SUFU pathway antagonists; Sufu-KO-LIGHT cells, Gli luciferase reporter, luminescence; 2,500 tested, 40% active; shares compounds with Gli-Sufu antag; inhibition, % at 5 µM;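 active = mean inhibition at 5 µM reaching about 45%, limit read from the data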;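 also: plate controls were DMSO-treated cells for no effect and wells lacking cells for full effect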
SufuKO cytotox: cytotoxic in Gli-SUFU antagonist counter-screen. 2,500 tested, 32% active. Sufu-KO-LIGHT cells cytotoxicity, ATP luminescence. shares compounds with Gli-Sufu antag. cytotoxicity, % at 5 µM;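 active = mean cytotoxicity at 5 µM above about 25%, limit read from the data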;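 also: cells exposed to compound overnight for roughly 16 to 18 hours; plate controls were DMSO wells with cells for no effect and medium without cells for full effect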
Wnt3a counter: Wnt3a reporter inhibition counter-screen; shares compounds with Gli-Sufu antag; Wnt-LIGHT cells, Wnt3a-driven luciferase reporter, luminescence; inhibition, % at 6.25 µM; 2,500 tested, 20% active;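 active = mean inhibition above about 25%, limit read from the data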
Numbers without * were called inactive; i = inactive; x = not tested or not shown. Shown are actives, neighbours in structure and some others; about 3.9% of the full set was active somewhere.

SMILES	CHOP UPR activ	XBP1 UPR activ	Jurkat NFkB inh	697 NFkB inh	CHOP inh	Gli-Sufu antag	CHOP confirm	Gli-Sufu confirm	SufuKO cytotox	Wnt3a counter	others
N#C/C(=C\c1ccc(N2CCOCC2)cc1)c1ccccc1	5	1	-180	-254	37	20	x	x	x	x	Jurkat NFkB conf=-98;697 NFkB conf=-200
Cc1[nH]n(-c2ccccc2)c(=O)c1N=Nc1ccccc1O	3	-1	27	-20	105*	55	19	55*	34*	74*
COc1ccc(CC2(CO)CCN(CC3=Cc4cc(Cl)ccc4OC3)CC2)cc1	6	-1	35	-17	102*	57*	105*	60*	14	-28
CC(C)(C)c1ccc(C2CC2C(=O)N/N=C\c2ccc[nH]2)cc1 (configuration not stated)	4	4	-8	-4	105*	88*	95*	92*	3	43*
O=C(/C=C/c1ccccc1)NC(NC(=S)Nc1cccc(Cl)c1)C(Cl)(Cl)Cl (configuration not stated)	36	51*	-7	-26	111*	2	42	x	x	x	XBP1 UPR conf=30*
O=C(Nc1ccc(O)c(-c2nc3ccccc3s2)c1)c1cc(=O)c2ccccc2o1	1	42*	18	9	108*	2	21	x	x	x	XBP1 UPR conf=94*
CC(C)N(C(=S)Nc1cccc(S(=O)(=O)N(C)C)c1)c1ccccc1	0	-1	-2	-9	-8	55	x	12	1	-27
CCOC(=O)c1sc2nc(-c3ccccc3)ccc2c1N	3	-1	-296	-336	28	-105	x	x	x	x	Jurkat NFkB conf=-80;697 NFkB conf=-188
O=C(Nc1ccc2c(c1)OCO2)c1ccc(Br)s1	4	0	-178	-77	11	-80	x	x	x	x	Jurkat NFkB conf=-85
Clc1ccc(-c2cn3ccccc3n2)cc1	0	-4	-177	-290	x	-69	x	x	x	x	Jurkat NFkB conf=-114;697 NFkB conf=-248
C/C(N)=C(/C#N)C(=O)CN1C(=O)NC(Cc2c[nH]c3ccccc23)C1=O (configuration not stated)	1	-1	-8	13	x	2	x	x	x	x
O=C(O)c1ccc(N/N=C/c2ccc3nccnc3c2)cc1	-10	-6	60*	20	101*	55*	116*	59*	35*	101*	Jurkat NFkB conf=18
Cc1ccc(-c2nc3cc(NC(=O)C(C)C)ccc3o2)cc1C	-3	-1	-251	i	57	-72	x	x	x	x	Jurkat NFkB conf=-43;697 NFkB conf=i
COc1ccc(C(=O)N2N=C(c3ccc(NS(C)(=O)=O)cc3)CC2c2cccs2)cc1 (configuration not stated)	-1	1	-8	3	x	0	x	x	x	x
COc1ccc2cc(CN(CC3CCCO3)C(=S)Nc3ccccc3)c(=O)[nH]c2c1 (configuration not stated)	2	3	50	6	4	15	x	x	x	x	Jurkat NFkB conf=9
Cc1nc(-c2ccc(NC(=O)c3ccc(Br)o3)cc2)cs1	5	-3	-215	-82	x	-158	x	x	x	x	Jurkat NFkB conf=-105
CCC1CCCCN1C(=O)CSc1n[nH]c(N)n1 (configuration not stated)	0	2	-4	17	x	-2	x	x	x	x
CCOC(=O)c1sc(=NC(=O)c2ccc(F)cc2)n(C)c1C	3	5	-154	-198	x	-99	x	x	x	x	Jurkat NFkB conf=-121
CC(=O)Nc1ccc(NC(=O)C(C)OC(=O)/C=C/c2cn(-c3ccccc3)nc2-c2cccnc2)cc1 (configuration not stated)	2	36*	-8	5	104*	3	48	x	x	x	XBP1 UPR conf=17
c1ccc(Cn2ccc(-c3cnc(-c4ccccc4)s3)n2)cc1	6	-5	-154	-192	-27	-74	x	x	x	x	Jurkat NFkB conf=-95
Cc1ccc(NC(=O)c2cc3ccccc3oc2=O)cc1S(=O)(=O)N(C)C	-8	-10	56*	-48	102*	78*	110*	89*	16	101*	Jurkat NFkB conf=91*
O=C(Cc1csc(Nc2nc(=S)[nH]c3ccccc23)n1)NCCCN1CCN(c2ccccc2F)CC1	3	64*	-12	-4	105*	86*	85*	37	21	-41	XBP1 UPR conf=19
COc1ccc(N=Nc2cc(-c3ccccc3)ccc2O)cc1	0	-1	-10	-15	x	-1	x	x	x	x
COc1ccc(Cn2c(SCc3ccccc3C)nc3cc(OC)c(OC)cc3c2=N)cc1	16	115*	19	-33	107*	x	120*	x	x	x	XBP1 UPR conf=61*
COc1ccc(-n2ncc3c(NCC(C)C)ncnc32)cc1	3	-3	-185	-327	25	-88	x	x	x	x	Jurkat NFkB conf=-136;697 NFkB conf=-300
Nc1c(C(=O)Nc2ccc(S(=O)(=O)N3CCCC3)cc2)sc2nc3ccc(OC(F)(F)F)cc3cc12	311*	194*	-1	-16	106*	8	112*	x	x	x	UPR CHOP confirm=72*;XBP1 UPR conf=162*
N#Cc1c(-c2cccc(Br)c2)cc(-c2cccnc2)nc1N	2	4	36	-48	104*	53	49	20	0	-21
O=[N+]([O-])c1ccc(/C=N/n2c(C3CCCCC3)n[nH]c2=S)cc1	1	34*	4	-4	105*	12	113*	x	x	x	XBP1 UPR conf=3
COc1ccc(CCn2c(C3CCCCC3)nc3c(c(=O)c4ccccc4n3C)c2=O)cc1	6	34*	36	-87	100*	5	47	x	x	x	XBP1 UPR conf=82*
COc1ccc(-c2nn(-c3ccccc3)cc2/C=N/NC(=O)c2ccc(Br)o2)cc1	-6	-8	-55	-35	107*	52	127*	63*	23	-28
